Screening data as filed in PubChem.
Shown are actives, neighbours in structure and some others; about 4.6% of the full set was active somewhere.
TAAR1 antagonist: human TAAR1 antagonists, primary screen, Fluo-8 calcium fluorescence, CHO RD-HGA16 cells. Trace amine-associated receptor 1 (Homo sapiens), Q96RJ0. antagonist. inhibition, % at 3 µM. 360,000 tested, 1.5% active. AID 624466, 2012;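 active = inhibition above a per-plate cutoff, the mean inhibition of test compounds on that plate plus 3 SD, cut at about 49% in these data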;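 note: 0% = DMSO plus EC80 beta-PEA response and 100% = DMSO alone without agonist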
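Test system: CHO RD-HGA16 cells bearing hTAAR1 | Reagent: β-PEA, EC80 | Compound dosing: 3 µM, single point | Schedule: Dye loading 75 min at 37 °C, then 30 min room temperature | Signal: Calcium fluorescence with Fluo-8 | Evaluation: Percent inhibition of PEA-evoked calcium signal, max/basal emission ratio | Control set: DMSO-only wells and EC80 β-PEA-stimulated wells | Repeats: Singlicate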
OX1R antag-1: OX1R (HCRTR1) antagonists, primary screen, fluorescence, CHO/OX1R cells, Fluo-8 calcium, orexin A. Orexin/Hypocretin receptor type 1 (Homo sapiens), O43613. Fluo-8 calcium fluorescence. inhibition, % at 5 µM. 330,000 tested, 0.43% active. AID 434989, 2010;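 active = inhibition above its plate's threshold, mean inhibition of all tested compounds on the plate plus 3 SD, cut at about 37% in these data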;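 note: 0% = orexin A challenge wells and 100% = SB-334867-A antagonist wells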
Target sequence (O43613 whole entry, looked up): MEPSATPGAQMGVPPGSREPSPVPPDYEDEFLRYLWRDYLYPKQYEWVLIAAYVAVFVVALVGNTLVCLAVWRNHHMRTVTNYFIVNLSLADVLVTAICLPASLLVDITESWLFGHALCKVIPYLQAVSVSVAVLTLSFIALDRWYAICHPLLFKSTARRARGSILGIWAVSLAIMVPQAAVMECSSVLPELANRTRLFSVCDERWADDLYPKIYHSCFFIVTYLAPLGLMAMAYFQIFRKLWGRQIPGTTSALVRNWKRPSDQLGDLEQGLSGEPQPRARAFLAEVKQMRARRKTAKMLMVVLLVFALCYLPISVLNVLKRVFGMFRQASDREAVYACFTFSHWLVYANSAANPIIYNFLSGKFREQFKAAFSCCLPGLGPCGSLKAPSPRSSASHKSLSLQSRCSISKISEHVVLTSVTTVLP
TAAR1 ag: human TAAR1 agonists, primary screen, Fluo-8 calcium fluorescence, CHO RD-HGA16 cells. vehicle wells 0%, saturating PEA agonist 100%. activation, % at 3 µM. 360,000 tested, 0.99% active;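 active = activation above the mean activation of all test compounds in the run plus 3 SD, cut at about 38% in these data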
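Assay system: CHO-derived RD-HGA16 cells with stable Gα16 and human TAAR1; timing: 17-24 h seeding, 75 min 37 °C dye, 30 min RT; read-out: % activation from peak over basal fluorescence ratio, DMSO-to-PEA scaled; measured by: kinetic Fluo-8 calcium fluorescence; benchmarks: low control DMSO, high control PEA (EC100); doses: 3 µM single concentration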
OX1R antag-2: antagonists of human orexin 1 receptor (OX1R). Orexin/Hypocretin receptor type 1 (Homo sapiens), O43613. OX1R-expressing cells, FRET antagonist read-out. inhibition, % at 6.6 µM. 330,000 tested, 1.8% active; in the data active = inhibition mostly above about 38%, no sharp cut-off; inactive = mostly below about 40%;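 note: 0% = agonist challenge alone and 100% = reference antagonist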
CHO parental Ca: ATP-evoked calcium signal inhibitors, parental CHO, primary screen, counter-screen for OX1R antagonist project, cell-based, fluorescence, Fluo-8 calcium dye. inhibition, % at 5.6 µM. AID 463079, 2010. parental CHO-K1, ATP-induced calcium, Fluo-8 fluorescence. 330,000 tested, 0.63% active;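 active = inhibition above that plate's mean sample inhibition plus 3 SD, cut at about 26% in these data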;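 note: 0% = ATP-challenged DMSO wells and 100% = DMSO wells without ATP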
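test system = CHO parental line | reagent = ATP stimulus | measured by = intracellular calcium via Fluo-8 no-wash fluorescent dye | control set = ATP and no-ATP DMSO wells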
GPR7 antag: GPR7 receptor antagonists, primary screen, cell-based, fluorescence, single concentration | GPR7-expressing cells, fluorescence antagonist assay | inhibition, % at 4.4 µM | 290,000 tested, 1.1% active | AID 1861, 2009; in the data active = inhibition above about 16%, passing the limit was not always enough;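 note: cells stimulated with the agonist NPW; 0% = agonist with vehicle and 100% = vehicle without agonist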
Target sequence (P48145 whole entry, looked up): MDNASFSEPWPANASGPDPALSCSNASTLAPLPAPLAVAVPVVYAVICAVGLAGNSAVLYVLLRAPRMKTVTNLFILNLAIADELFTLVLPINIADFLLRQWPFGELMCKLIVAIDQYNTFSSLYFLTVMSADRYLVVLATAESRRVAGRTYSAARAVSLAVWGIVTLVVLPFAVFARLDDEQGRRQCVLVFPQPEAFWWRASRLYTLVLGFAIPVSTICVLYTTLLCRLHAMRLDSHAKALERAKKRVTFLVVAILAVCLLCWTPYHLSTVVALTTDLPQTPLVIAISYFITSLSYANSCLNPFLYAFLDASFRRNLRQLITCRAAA
TAAR1 ag conf: human TAAR1 agonists, retest of hits, confirmation, Fluo-8 calcium fluorescence, CHO RD-HGA16 cells; shares compounds with TAAR1 ag; scaled: DMSO 0%, maximal phenethylamine 100%; activation, % at 3 µM; 2,400 tested, 82% active; AID 651783, 2012;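 active = activation above a cutoff set at the run's mean compound activation plus 3 SD, cut at about 39% in these data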
Ga16 ag counter: nonselective calcium mobilization agonists, CHO-Ga16 cells, counter-screen for hTAAR1 agonist project, cell-based, fluorescence, CHO-Ga16 parental line; shares compounds with TAAR1 ag; Fluo-8 calcium fluorescence; normalized to maximal ATP response, DMSO zero; activation, % at 3 µM; 2,400 tested, 50% active; AID 651787, 2012;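 active = activation above the run cutoff, the mean activation over all tested wells plus 3 SD, cut at about 12% in these data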;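 note: 0% = DMSO wells and 100% = maximal ATP response on the peak over basal ratio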
TAAR1 desens: TAAR1 desensitization by agonist hits, confirmation, counter-screen for TAAR1 agonist project, cell-based, fluorescence, tachyphylaxis. 2,400 tested, 46% active. CHO RD-HGA16 hTAAR1, Fluo-8 calcium, beta-PEA response inhibition. inhibition, % at 3 µM. shares compounds with TAAR1 ag. AID 651951, 2012;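 active = inhibition above the run cutoff, the mean inhibition of all test compounds plus 3 SD, cut at about 49% in these data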;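 note: beta-PEA stimulus applied at its EC80; loss of beta-PEA calcium signal after compound pretreatment read as receptor desensitization; 0% = DMSO with beta-PEA at EC80 and 100% = DMSO alone without agonist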
Ga16 nonsel ant: inhibition of ATP-evoked calcium response in CHO-Ga16 cells, counter-screen for TAAR1 agonist project, cell-based, fluorescence; shares compounds with TAAR1 ag; CHO-Ga16 ATP-induced calcium, Fluo-8 fluorescence; inhibition, % at 3 µM; 2,400 tested, 39% active; AID 651952, 2012;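 active = inhibition above the plate's mean compound inhibition plus 3 SD, computed per plate, cut at about 22% in these data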;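 note: 0% = EC80 ATP with DMSO and 100% = DMSO wells without ATP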
* marks the source's active call; other numbers are inactive results; / = no result given.

SMILES	TAAR1 antagonist	OX1R antag-1	TAAR1 ag	OX1R antag-2	CHO parental Ca	GPR7 antag	TAAR1 ag conf	Ga16 ag counter	TAAR1 desens	Ga16 nonsel ant
CCOC(=O)CN1C(=O)[C@]2(OCCC=C[C@H]2C)c2c(Br)cccc21	29.3	/	5.9	/	/	/	/	/	/	/
O=C(CCN1CCCC1Cc1ccccc1)c1ccc2c(c1)OCCO2 (configuration not stated)	73.4*	-29.4	87.0*	15.3	-25.8	15.1	101.1*	2.9	84.8*	8.4
O=C(O)c1ccc(-c2noc(-c3ccccc3C(F)(F)F)n2)cc1	14.0	11.2	81.9*	-6.2	10.3	/	28.2	19.9*	19.5	23.7*
CCOC(=O)C(NCCc1ccccc1F)(NC(=O)CC)C(F)(F)F (configuration not stated)	/	7.4	/	10.4	-8.7	-7.9	/	6.1	/	7.6
O=[N+]([O-])C1=CC=C2C(=NC3(CCCCC3)N2O)C1=NCCc1ccccc1	14.2	/	44.2*	/	/	-0.4	78.6*	0.7	50.4*	4.4
CCN1CCN(CCOc2ccc(Cl)cc2)CC1	-5.3	-15.8	11.8	0.0	-2.1	-4.9	/	/	/	/
CS(=O)(=O)c1ccc(OCCCN2CCC(C(O)(c3ccccc3)c3ccccc3)CC2)cc1	21.9	/	14.2	/	/	/	/	/	/	/
O=C(NC(=S)NNC(=O)c1ccccc1O)c1ccccc1	28.7	-9.5	66.0*	6.9	12.1	-3.1	75.6*	66.3*	23.6	21.0
Fc1c(F)c(C(F)(F)F)c(F)c(F)c1N/N=C\c1cccs1	75.5*	22.0	92.3*	5.3	12.2	-6.6	70.1*	86.0*	70.7*	79.6*
Cc1ccccc1NC(=O)CN1C(=O)NC2(CCc3ccccc32)C1=O (configuration not stated)	-6.7	-23.3	1.4	-5.1	-4.1	/	/	/	/	/
O=C(CSc1nnc(CNc2ccccc2)o1)N1CCc2ccccc21	75.0*	2.1	74.1*	19.8	12.5	-15.8	9.5	9.2	13.7	13.3
O=C(Nc1ccc(Cl)cc1C(F)(F)F)c1ccc(Cl)cc1	31.2	-10.6	75.1*	23.9	9.6	0.9	20.2	-0.6	18.6	9.3
NC(N)=Nc1cc2ccccc2c2ccccc12	/	-3.0	/	-1.6	-10.4	-6.3	/	2.7	/	5.8
COc1ccc(S(=O)(=O)N2CCOCC2)cc1NC(=O)C1CC(=O)N(c2ccc3c(c2)OCCO3)C1 (configuration not stated)	-30.9	/	4.7	/	/	/	/	/	/	/
CCOC(=O)N1CCN(C2=C(NS(=O)(=O)c3ccc(Br)cc3)C(=O)c3ccccc3C2=O)CC1	6.5	/	-0.4	/	/	/	/	/	/	/
FC(F)(F)c1ccccc1Cc1c(-c2cccc(Br)c2)nc2ccc(Br)cn12	-15.6	/	-0.2	/	/	/	/	/	/	/
C[C@@H]1CN([C@H](C)CO)C(=O)CCCn2cc(nn2)CO[C@H]1CN(C)C(=O)Oc1ccccc1	-12.6	/	4.0	/	/	/	/	/	/	/
COc1ccccc1-c1cccc2[nH]c3c(c12)CCN1C(=O)[C@H]2[C@H](C)ON(C)[C@H]2C[C@@H]31	-23.7	/	5.8	/	/	/	/	/	/	/
CCOC(=O)CC1C(=O)NCCN1C(=O)c1ccc(Cl)cc1Cl (configuration not stated)	-2.3	-9.1	73.2*	-6.8	-7.4	-3.7	3.0	-0.7	-2.9	11.0
COCCCN(Cc1cc(OC)c(OC)c(OC)c1)C(=S)Nc1cccc(Cl)c1	-14.7	/	3.1	/	/	/	/	/	/	/
O=C(NCCCCO)c1c(-c2ccccc2)oc2c1C(OCCCCCO)CCC2 (configuration not stated)	-23.1	/	1.5	/	/	/	/	/	/	/
CCOP(=O)(c1ccccc1)c1nc(-c2ccccc2Cl)oc1N1CCCCC1 (configuration not stated)	-12.9	-24.8	47.9*	21.2	24.3	-12.8	33.9	6.8	-19.6	-3.0
Cc1ccsc1/C=N/NC(=O)Cn1cnc2ccccc21	28.7	-11.9	55.7*	36.6	-13.0	-5.3	60.9*	2.2	45.1	11.7
Cc1ccc(NC(=O)c2ccc(S(=O)(=O)N3CCCCC3)cc2)cc1	-10.6	-16.0	47.6*	19.9	-15.6	-11.5	1.3	3.6	9.5	10.7
CC(=O)N1CCN(C(=O)OC2CC3CC2[C@H]2CCCCN2C3=O)CC1 (some centres not stated)	-11.4	/	5.9	/	/	/	/	/	/	/
SMILES	TAAR1 antagonist	OX1R antag-1	TAAR1 ag	OX1R antag-2	CHO parental Ca	GPR7 antag	TAAR1 ag conf	Ga16 ag counter	TAAR1 desens	Ga16 nonsel ant
COc1ccccc1CCNC(=O)C(=O)NCC1OCCN1S(=O)(=O)c1cccs1 (configuration not stated)	-4.5	2.9	71.6*	33.5	-5.8	3.7	73.9*	0.8	36.1	15.6
COC(=O)[C@@]12C[C@@H](CC(=O)N3CCOCC3)C(=O)N(Cc3cccc4ccccc34)C1=CCC(C)(C)C2	-20.9	/	19.7	/	/	/	/	/	/	/
COc1cc(CNCCc2ccccc2)ccc1OCc1ccc(Cl)nc1	7.2	-22.8	53.9*	25.5	-16.9	17.2	70.6*	9.8	43.0	11.6
CN(C)S(=O)(=O)c1cccc(CNCC2COc3ccccc3O2)c1 (configuration not stated)	-13.2	-14.7	58.8*	-3.7	-14.3	10.0	88.4*	21.1*	33.8	2.5
CC(C)c1[nH]nc2c1C(c1ccc(Br)cc1)NC2=O (configuration not stated)	-19.2	/	2.3	/	/	/	/	/	/	/
Cc1nn(-c2ccccc2)c(Cl)c1C1C(C#N)=C(N)Oc2c1c(C)nn2-c1ccccc1 (configuration not stated)	24.9	-33.3	61.3*	23.9	-19.0	-1.1	57.8*	34.0*	35.9	25.3*
CC(=O)N(CCc1ccccc1C)Cc1cc2cc3c(cc2[nH]c1=O)OCO3	-3.6	-4.6	1.6	21.2	-7.7	-1.5	/	/	/	/
COc1ccc(OC)c(NC(=O)C2(C)CCN2Cc2ccc(OC)c3ccccc23)c1 (configuration not stated)	-30.1	/	0.2	/	/	/	/	/	/	/
